Calls of active or inactive are those of the source.
Tests used:
Bos taurus = organism: Bos taurus; test: Displacement of [3H]Ro151788 from GABA(A)/BzR in bovine cerebral cortex membrane at 10 uM; type: cell membranes
Procedure, shortened: (§1)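 Bovine cerebral cortex membranes in 50 mM Tris-citrate pH 7.4; [3H]flumazenil displacement. Compounds first tested at a fixed 10 µM; Ki determined only when inhibition exceeded 80%, using at least six concentrations. Five experiments run in triplicate; IC50 obtained by iterative curve fitting and converted to Ki with the Cheng–Prusoff equation.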

Mus musculus [1] = test: Antihyperalgesic activity against streptozotocin-induced hyperalgesia in Swiss albino mouse […] assessed as licking latency time at 30 mg/kg, po after 60 mins by hot plate test (reference value: 10.4 +/- 0.8 secs); type: functional
Mus musculus [2] = test: Antihyperalgesic activity Swiss albino mouse […] assessed as licking latency time at 30 mg/kg, po after 60 mins by hot plate test (reference value: 14.9 +/- 1.1 secs); type: functional
Procedure, shortened: (§2)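 Hot plate at 52.5 ± 0.1 °C in non-diabetic male Swiss mice. Latency to licking of fore or hind paws was timed before dosing and every 15 min up to 60 min after oral dosing. Mice with pretest latencies below 12 s or above 18 s were excluded. Cut-off was 45 s.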

Mus musculus [3] = test: Antihyperalgesic activity against streptozotocin-induced hyperalgesia in Swiss albino mouse […] assessed as licking latency time at 30 mg/kg, po after 45 mins by hot plate test (reference value: 10.4 +/- 0.8 secs); type: functional
Mus musculus [4] = test: Antihyperalgesic activity Swiss albino mouse […] assessed as licking latency time at 30 mg/kg, po after 45 mins by hot plate test (reference value: 14.9 +/- 1.1 secs); type: functional; procedure, shortened: as §2
Mus musculus [5] = test: Antihyperalgesic activity against streptozotocin-induced hyperalgesia in Swiss albino mouse […] assessed as licking latency time at 30 mg/kg, po after 30 mins by hot plate test (reference value: 10.4 +/- 0.8 secs); type: functional
Mus musculus [6] = test: Antihyperalgesic activity Swiss albino mouse […] assessed as licking latency time at 30 mg/kg, po after 30 mins by hot plate test (reference value: 14.9 +/- 1.1 secs); type: functional; procedure, shortened: as §2
Mus musculus [7] = test: Antihyperalgesic activity against streptozotocin-induced hyperalgesia in Swiss albino mouse […] assessed as licking latency time at 30 mg/kg, po after 15 mins by hot plate test (reference value: 10.4 +/- 0.8 secs); type: functional
Mus musculus [8] = test: Antihyperalgesic activity Swiss albino mouse […] assessed as licking latency time at 30 mg/kg, po after 15 mins by hot plate test (reference value: 14.9 +/- 1.1 secs); type: functional; procedure, shortened: as §2
Mus musculus [9] = test: Anxiolytic-like activity in Swiss albino mouse at 10 mg/kg, po after 30 mins by light/dark box test; type: functional, organism-based; parameters: dose 10 mg/kg
Procedure, shortened: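 Male Swiss mice tested in a two-compartment light/dark box. Transfers between compartments and time spent in the lit side recorded. Compound given po 30 min before testing, in 10 ml/kg; flumazenil given i.p. for antagonism; 8 mice per group.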

[10] = Displacement of [3H]Ro151788 from GABA(A)/BzR in bovine cerebral cortex membrane; type: cell membranes, Bos taurus; procedure, shortened: as §1
Mus musculus [11] = test: Analgesic activity in Swiss albino mouse abdominal constriction model assessed as decrease in number of acetic acid-induced writhing at 10 to 30 mg/kg, po after 30 mins; type: functional, organism-based; details: Abdomen
Procedure, shortened: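 Male Swiss albino mice (23–30 g). Compounds given po in 1% CMC vehicle 30 min before the test. Acetic acid 0.6% injected i.p. at 10 ml/kg. Stretching movements were counted for 10 min, starting 5 min after the acetic acid injection. 8–15 mice per group.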

Mus musculus [12] = test: Anticonvulsant activity in Swiss albino mouse […] assessed as protection against intraperitoneally administered pentylenetetrazol-induced seizures at 30 mg/kg, po after 30 mins; type: functional
Procedure, shortened: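 Male Swiss albino mice. Compounds given po and PTZ 90 mg/kg injected 30 min later; PTZ was dissolved in 0.9% NaCl saline. Clonic generalized convulsions were recorded over 30 min. Each value is the mean of 10 mice. The methods give the PTZ route as s.c. and the table footnote gives it as ip.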

Rattus norvegicus [13] = test: Antinociceptive activity in Sprague-Dawley rat mononeuropathy pain model assessed as increase in injured paw pressure at 3 mg/kg, po after 45 mins by paw pressure test relative to non-treated control; type: functional
Procedure, shortened: (§3)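 Chronic constriction injury: loose ligatures placed on the common sciatic nerve under chloral hydrate; contralateral sham dissection. Tested 14 days after surgery. Paw pressure applied at 32 g/s; threshold taken as the force causing the first struggle; cut-off 250 g; pretest outliers (<40 g or >75 g) excluded. Oral dosing in 10 ml/kg; read at 15, 30 and 45 min; compared with a CMC-treated group.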

Rattus norvegicus [14] = test: Antinociceptive activity in Sprague-Dawley rat mononeuropathy pain model assessed as increase in injured paw pressure at 3 mg/kg, po after 30 mins by paw pressure test relative to non-treated control; type: functional; procedure, shortened: as §3
Rattus norvegicus [15] = test: Antinociceptive activity in Sprague-Dawley rat mononeuropathy pain model assessed as increase in injured paw pressure at 3 mg/kg, po after 15 mins by paw pressure test relative to non-treated control; type: functional; procedure, shortened: as §3
Rattus norvegicus [16] = test: Toxicity in Sprague-Dawley rat mononeuropathy pain model assessed as effect on contralateral paw pressure at 3 mg/kg, po after 45 mins by paw pressure test; type: organism-based; parameters: dose 3 mg/kg, route oral; details: in vivo, 0.75 h
Procedure, shortened: (§4)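 Same sciatic-ligation rat model, 14 days after surgery. Threshold measured on the non-operated contralateral hind paw by analgesimeter at 32 g/s; first-struggle endpoint; 250 g cut-off; pretest rats outside 40–75 g rejected. Compound given po in 10 ml/kg; readings at 15, 30 and 45 min.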

Rattus norvegicus [17] = test: Toxicity in Sprague-Dawley rat mononeuropathy pain model assessed as effect on contralateral paw pressure at 3 mg/kg, po after 30 mins by paw pressure test; type: organism-based; parameters: dose 3 mg/kg, route oral; details: in vivo, 0.5 h; procedure, shortened: as §4
Rattus norvegicus [18] = test: Toxicity in Sprague-Dawley rat mononeuropathy pain model assessed as effect on contralateral paw pressure at 3 mg/kg, po after 15 mins by paw pressure test; type: organism-based; parameters: dose 3 mg/kg, route oral; details: in vivo, 0.25 h; procedure, shortened: as §4
Rattus norvegicus [19] = test: Antinociceptive activity in Sprague-Dawley rat mononeuropathy pain model assessed as increase in injured paw pressure at 30 mg/kg, po after 45 mins by paw pressure test relative to non-treated control; type: functional; procedure, shortened: as §3
Rattus norvegicus [20] = test: Antinociceptive activity in Sprague-Dawley rat mononeuropathy pain model assessed as increase in injured paw pressure at 30 mg/kg, po after 30 mins by paw pressure test relative to non-treated control; type: functional; procedure, shortened: as §3
Rattus norvegicus [21] = test: Antinociceptive activity in Sprague-Dawley rat mononeuropathy pain model assessed as increase in injured paw pressure at 30 mg/kg, po after 15 mins by paw pressure test relative to non-treated control; type: functional; procedure, shortened: as §3
Rattus norvegicus [22] = test: Antinociceptive activity in Sprague-Dawley rat mononeuropathy pain model assessed as increase in injured paw pressure at 10 mg/kg, po after 45 mins by paw pressure test relative to non-treated control; type: functional; procedure, shortened: as §3
Rattus norvegicus [23] = test: Antinociceptive activity in Sprague-Dawley rat mononeuropathy pain model assessed as increase in injured paw pressure at 10 mg/kg, po after 30 mins by paw pressure test relative to non-treated control; type: functional; procedure, shortened: as §3
Rattus norvegicus [24] = test: Antinociceptive activity in Sprague-Dawley rat mononeuropathy pain model assessed as increase in injured paw pressure at 10 mg/kg, po after 15 mins by paw pressure test relative to non-treated control; type: functional; procedure, shortened: as §3
Rattus norvegicus [25] = test: Toxicity in Sprague-Dawley rat mononeuropathy pain model assessed as effect on contralateral paw pressure at 30 mg/kg, po after 45 mins by paw pressure test; type: organism-based; parameters: dose 30 mg/kg, route oral; details: in vivo, 0.75 h; procedure, shortened: as §4
Rattus norvegicus [26] = test: Toxicity in Sprague-Dawley rat mononeuropathy pain model assessed as effect on contralateral paw pressure at 30 mg/kg, po after 30 mins by paw pressure test; type: organism-based; parameters: dose 30 mg/kg, route oral; details: in vivo, 0.5 h; procedure, shortened: as §4
Rattus norvegicus [27] = test: Toxicity in Sprague-Dawley rat mononeuropathy pain model assessed as effect on contralateral paw pressure at 30 mg/kg, po after 15 mins by paw pressure test; type: organism-based; parameters: dose 30 mg/kg, route oral; details: in vivo, 0.25 h; procedure, shortened: as §4
Rattus norvegicus [28] = test: Toxicity in Sprague-Dawley rat mononeuropathy pain model assessed as effect on contralateral paw pressure at 10 mg/kg, po after 45 mins by paw pressure test; type: organism-based; parameters: dose 10 mg/kg, route oral; details: in vivo, 0.75 h; procedure, shortened: as §4
Rattus norvegicus [29] = test: Toxicity in Sprague-Dawley rat mononeuropathy pain model assessed as effect on contralateral paw pressure at 10 mg/kg, po after 30 mins by paw pressure test; type: organism-based; parameters: dose 10 mg/kg, route oral; details: in vivo, 0.5 h; procedure, shortened: as §4
Rattus norvegicus [30] = test: Toxicity in Sprague-Dawley rat mononeuropathy pain model assessed as effect on contralateral paw pressure at 10 mg/kg, po after 15 mins by paw pressure test; type: organism-based; parameters: dose 10 mg/kg, route oral; details: in vivo, 0.25 h; procedure, shortened: as §4

In the case of `[O-][n+]1nc2c(I)cnn2c2cc(NCc3ccccc3)ccc21`, the inhibition (Bos taurus) is reported as > 80%, the Time (Mus musculus [1]) is reported as 17.9 s and the Time (Mus musculus [2]) is reported as 16.3 s. It also gave a Time (Mus musculus [3]) of 17.3 s, a Time (Mus musculus [4]) of 15.8 s and a Time (Mus musculus [5]) of 16.4 s. The Time (Mus musculus [6]) was 16.9 s, the Time (Mus musculus [7]) was 16.6 s and the Time (Mus musculus [8]) was 16.3 s. For the same compound, the Activity (Mus musculus [9]) was “Active”, the Ki [10] was 0.109 nM and the Activity (Mus musculus [11]) was “inactive”. The Activity (Mus musculus [12]) was 10%, the Activity (Rattus norvegicus [13]) was 31.2 g and the Activity (Rattus norvegicus [14]) was 33.8 g. The Activity (Rattus norvegicus [15]) was 41.4 g, the Activity (Rattus norvegicus [16]) was 60.7 g and the Activity (Rattus norvegicus [17]) was 59.5 g. The Activity (Rattus norvegicus [18]) was 62.3 g, the Activity (Rattus norvegicus [19]) was 38.1 g and the Activity (Rattus norvegicus [20]) was 42.3 g. For the same compound, the Activity (Rattus norvegicus [21]) was 46.4 g, the Activity (Rattus norvegicus [22]) was 36.7 g and the Activity (Rattus norvegicus [23]) was 44.8 g. For the same compound, the Activity (Rattus norvegicus [24]) was 49.5 g, the Activity (Rattus norvegicus [25]) was 62.2 g and the Activity (Rattus norvegicus [26]) was 58.9 g. It also gave an Activity (Rattus norvegicus [27]) of 61.7 g, an Activity (Rattus norvegicus [28]) of 61.2 g and an Activity (Rattus norvegicus [29]) of 61.5 g. It also gave an Activity (Rattus norvegicus [30]) of 64.8 g.
